Rows were chosen to be rich in hits. Some 1.9% of all compounds tested hit in one or more screens of this group.
Cneo AK release: Cryptococcus neoformans cell lysis inducers, primary screen, AK release luminescence, single concentration. C. neoformans lysis, adenylate kinase release luminescence, 4 h; normalised: neutral wells 0, clomiphene wells 100. lysis activity, % at 15 µM. 360,000 compounds, 0.2% hits. AID 651654, 2012;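 active means mean lysis activity across replicates of at least 80%, whatever share of replicates individually reach that level; inactive means mean lysis activity below 80%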
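Assay system: Cryptococcus neoformans yeast cells / Dosing: single-point compound dose / Timing: 4 h at 37 °C static, read 1 h later / Measured by: luminescence of released adenylate kinase using an AK detection reagent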
Xi reactivation: activators of inactive X chromosome reactivation, primary screen, imaging, XiGFP fibroblasts, GFP high-content imaging, set 2. XiGFP mouse fibroblasts, % GFP-positive cells imaging, 3 d; cells co-treated with 5-aza-dC sensitizer; scaled so ellipticine positive control = 100%. activation, % at 7.58 µM. 360,000 compounds, 0.055% hits. AID 743238, 2013;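 active means mean normalized replicate activation at least 10% and every replicate at or above 10%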;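 further: 0% = median of on-plate neutral control wells and 100% = ellipticine 6 µM median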
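Material: XiGFP fibroblasts, SV40-immortalized; Buffer or medium: DMEM containing 5-aza-dC; Compound dosing: single point; Times: 3 days compound exposure.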
CFTR F508del cor: F508del CFTR correction, initial screen, CFBE line, single point | CFBE cells, YFP halide quenching; stimulated with forskolin plus potentiator P3; % fluorescence drop versus neutral controls | activity (quench increase), % at 7.58 µM | 350,000 compounds, 0.36% hits | AID 720511, 2013;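 active means mean added fluorescence quench of at least 8% versus neutral control, with both replicates also reaching 8%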;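 further: cells transiently co-express mutant CFTR-F508del with the halide-sensitive YFP; corrector assay measuring rescue of mutant channel to the surface after 24 h compound exposure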
DENV2 CPE: inhibitors of DENV2 cytopathic effect, primary screen, cell-based, plate reader, single concentration | DENV2-infected cells, cytopathic effect rescue | CPE inhibition, % at 9.99 µM | 350,000 compounds, 1.7% hits | AID 651640, 2012; in the data active means CPE inhibition above about 20%, passing the limit was not always enough; tested in BHK-21 cells;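 further: 0% = median of neutral control wells and 100% = median of positive control wells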
FN deposit inh: inhibitors of fibronectin matrix deposition, primary screen, AH1F cells, Alexa488-fibronectin fluorescence, plate reader. AH1F fibroblasts, overnight. inhibition, % at 12.6 µM. 350,000 compounds, 0.086% hits. AID 743247, 2014;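 active means mean inhibition across replicates of 30% or more, regardless of how many single replicates reach that level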;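 further: positive control wells lacked labelled fibronectin entirely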
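Assay system: AH1F fibroblasts assembling fluorescent fibronectin matrix; Amount: 10000 AH1F cells per well; Buffer or medium: DMEM, 2% serum; Probe or stimulus: Alexa488-fibronectin, 24 nM final in well; Doses: single compound dose, delivered by pin transfer; Incubation: 1 h adhesion, overnight exposure; Measured by: fluorescence 485/525 nm; Read-out: fibronectin deposition inhibition.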
PGC1a acetyl inh: inhibitors of PGC1a acetylation signal, primary screen, cell-based, U2OS, AlphaScreen, inhibitor mode. AlphaScreen anti-acetyl-lysine; with virally co-expressed GCN5 acetyltransferase. inhibition, % at 15.6 µM. 350,000 compounds, 0.17% hits;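 active means every replicate shows inhibition of at least 40%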;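 further: 0% = neutral control wells and 100% = positive control wells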
* marks the source's active call; other numbers are inactive results; ? = inconclusive; · = no result given; ! = not confirmed by another sample.

SMILES	Cneo AK release	Xi reactivation	CFTR F508del cor	DENV2 CPE	FN deposit inh	PGC1a acetyl inh
O=S(=O)(NC1CCN(Cc2ccc(OCCO)cc2)CC1)c1cc(C(F)(F)F)ccc1Cl	-9	·	2	29*	·	-7
CCSc1nnc(N2C(=O)C(O)=C(C(=O)c3ccco3)C2c2cccc(OC)c2)s1 (stereo not drawn)	2	0	9.3*	1	-5	-9
O=C(C1CC1)N1CCCCN2[C@H](CO)[C@@H](c3ccc(C#CC4(O)CCCC4)cc3)[C@@H]2C1	44	·	-2	-1	·	-1
CO[C@@H]1CN(C)C(=O)c2cc(NC(=O)c3ccccc3F)ccc2OC[C@H](C)NC[C@H]1C	42	0	1	5	-10	-5
CCN(C[C@@H]1[C@@H](c2ccccc2)[C@@H](CO)N1C(C)=O)C(=O)NC(C)C	4	0	-1	7	·	5
Cc1ccc(CN(C)C[C@@H]2OCc3cn(nn3)CCCC(=O)N([C@H](C)CO)C[C@H]2C)cc1	·	0	-2	·	-7	5
Cc1ccccc1S(=O)(=O)N[C@H]1CC[C@H](CCNS(=O)(=O)c2cccc(F)c2)O[C@H]1CO	93*	0	2	-2	3	-2
COc1ccc(-c2ccc([C@H]3[C@@H](CO)N4CCCCN(CC5CCOCC5)C[C@H]34)cc2)cc1	-3	0	2	33*	·	9
C[C@@H]1CN([C@H](C)CO)S(=O)(=O)c2ccc(C#Cc3ccncc3)cc2O[C@H]1CN(C)C(=O)C1CC1	16	0	-3	-3	·	0
C[C@H]1CN([C@@H](C)CO)C(=O)c2cc(C#CC3CCCCC3)cnc2O[C@H]1CN(C)C(=O)c1ccncc1	2	0	-3	-2	5	0
CC(C)NC(=O)N[C@@H]1CC[C@H](CCNC(=O)C2CCOCC2)O[C@@H]1CO	0	0	-1	-1	3	-11
CCOC(=O)N(C)[C@H]1C[C@H]2c3[nH]c4ccccc4c3CCN2C(=O)[C@H]1[C@H](C)O	·	0	-3	3	9	·
C[C@H](CO)N1C[C@H](C)[C@@H](CN(C)S(=O)(=O)c2ccc(Cl)cc2)Oc2ccc(NC(=O)Nc3cccc4ccccc34)cc2CC1=O	-8	0	1	42*	-4	0
O=S(=O)(NCC[C@H]1CC[C@H](NS(=O)(=O)c2ccccc2Cl)[C@@H](CO)O1)c1ccc(F)cc1	-1	0	3	-20	·	-1
O=C(CCc1nc2ccccc2c(=O)[nH]1)N1CCN(c2ccccc2Cl)CC1	-2	0	1	1	8	32
COCC(=O)NC[C@@H]1CC[C@@H]2[C@@H](CN2S(=O)(=O)c2ccccc2[N+](=O)[O-])O1	·	·	5	3	·	·
O=C(N/N=C/c1ccccc1OC(F)F)c1cc(-c2ccncc2)nc2ccccc12	·	1	9.5*	2	1	9
CC(=O)c1ccc(N2CCN(C(=S)Nc3ccc(Cl)c(Cl)c3)CC2)cc1	·	0	·	53*	·	·
CCS(=O)(=O)Nc1ccc2c(c1)C(=O)N(C)[C@@H]1CC[C@H](CC(=O)NC3CCCCC3)O[C@H]1CO2	58	0	0	76*	1	2
CCC(=O)N(C)C[C@H]1Oc2ncc(C#CC(C)(C)O)cc2C(=O)N([C@H](C)CO)C[C@@H]1C	-3	0	3	14	7	7
C[C@@H]1CCCCO[C@H](CN(C)C(=O)C2CCCCC2)[C@@H](C)CN([C@H](C)CO)C(=O)c2cc(NC(=O)Nc3ccc4c(c3)OCO4)ccc2O1	1	0	1	?	·	-1
C[C@H]1CN([C@@H](C)CO)C(=O)c2cc(C#CC3(O)CCCC3)cnc2O[C@@H]1CN(C)C(=O)C1CCC1	0	-1	1	-12	·	-1
COc1ccc2c3c([nH]c2c1)[C@@H](CO)N(Cc1ccccc1)CC31CN(C)C1	·	0	4	-6	·	1
C[C@H](CO)N1C[C@H](C)[C@H](CN(C)CC2CC2)Oc2c(NS(=O)(=O)c3ccccc3)cccc2C1=O	3	0	-2	17	·	-2
CCC(=O)Nc1ccc2c(c1)OC[C@H](C)N(CC1CC1)C[C@@H](C)[C@H](OC)CN(C)C2=O	·	1	-1	2	-8	-1
SMILES	Cneo AK release	Xi reactivation	CFTR F508del cor	DENV2 CPE	FN deposit inh	PGC1a acetyl inh
CO[C@@H]1CN(C)C(=O)c2cc(NS(C)(=O)=O)ccc2OC[C@H](C)N(CCC(F)(F)F)C[C@H]1C	-4	0	3	-4	2	6
CCOC(=O)N(O)c1ccc(C=Cc2ccccc2)cc1	·	0	1	-4	-5	49*
O=C(NC1CCCC1)N1CC2(C1)[C@H](c1ccccc1)[C@H](CO)N2CC1CCCC1	·	0	0	10	-7	·
O=C(Cc1ccccn1)NCC[C@H]1CC[C@H](NC(=O)Nc2ccc(Cl)cc2)[C@H](CO)O1	-4	0	4	3	·	-19
O=C(c1ccc(Br)cc1)c1cc([N+](=O)[O-])ccc1N1CCOCC1	·	0	12*	0	4	·
C[C@@H]1CN([C@@H](C)CO)C(=O)Cc2cc(NS(=O)(=O)c3cn(C)cn3)ccc2O[C@@H]1CN(C)C(=O)Nc1ccc2c(c1)OCO2	-1	0	-3	28*	·	-3
C[C@H]1CN([C@@H](C)CO)C(=O)Cc2cc(NC(=O)Nc3cccc4ccccc34)ccc2O[C@@H]1CN(C)S(=O)(=O)c1cccs1	-2	0	-4	-1	·	-3
COc1ccc2c3c([nH]c2c1)[C@H](CO)N(C(=O)Nc1c(C)noc1C)CC31CCN(CC2CC2)CC1	·	0	-1	42*	·	·
CN(C)CC(=O)N1[C@H](C#N)[C@@H](c2ccccc2-c2ccccc2F)[C@H]1CO	·	0	-1	3	-1	8
COC1=CC(=O)c2c(ccc3ncnc(N)c23)C1=O	·	19*	-2	-1	31*	66*
Cc1noc(C)c1NC(=O)Nc1ccc2c(c1)C(=O)N([C@@H](C)CO)C[C@@H](C)[C@H](CN(C)Cc1ccc(Oc3ccccc3)cc1)O2	0	0	-1	-11	·	2
Cc1cc(C)nc(NS(=O)(=O)c2ccc(NC(=O)Nc3ccccc3)cc2)n1	·	0	-2	12	2	97*
COc1ccccc1-c1c(C)nn2c(N3CCN(Cc4ccccc4)CC3)cc(C)nc12	1	1	3	55*	0	-4

Compound activity deposited in PubChem BioAssay by Broad Institute.
